Measured values: ChEMBL document CHEMBL1155379, “Effect of 3'-end capping of aptamer with various 2',4'-bridged nucleotides: Enzymatic post-modification toward a practical use of polyclonal aptamers” (Bioorg Med Chem Lett, 2010)
pKd: −log10 of the molar value.

How the values were obtained:
[1] = Chemical stability in presence of snake venom phosphodiesterase 1 assessed as oligonucleotide degradation after 120 mins by PAGE; type: physicochemical; settings: 2 h
Prothrombin = Prothrombin (Homo sapiens, UniProt P00734); assay: Binding affinity to human thrombin after 30 mins by non-equilibrium capillary electrophoresis
In short: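 Capillary electrophoresis of aptamer–thrombin mixtures: aptamer 1 nM with thrombin 4 nM in 20 mM Tris-HCl (1 mM MgCl2) pH 7.4 sample buffer; running buffer 100 mM sodium borate pH 8.35; separation +12 kV, injection 0.5 psi × 7.8 s. Kd derived from binding saturation curves over varied thrombin concentrations.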

[2] = Chemical stability in presence of 80% (v/v) human serum assessed as intact compound remaining after 8 hrs by PAGE; type: physicochemical; settings: read-out: Stability
In short: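 Aptamer incubated in 80% v/v human serum at 37 °C for 8 h; intact full-length aptamer remaining quantified.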

With `C=C1NC(=O)C(C)=CN1[C@H]1C[C@H](OP(=O)(O)OC[C@H]2O[C@@H](n3cnc4c(=O)[nH]c(N)nc43)[C@H](O)[C@@H]2OP(=O)(O)OC[C@H]2O[C@@H](n3cnc4c(N)ncnc43)[C@H](O)[C@@H]2OP(=O)(O)OC[C@H]2O[C@@H](n3ccc(N)nc3=O)[C@H](O)[C@@H]2OP(=O)(O)OC[C@H]2O[C@@H](n3cc(C)c(=O)[nH]c3=O)C[C@@H]2O)[C@@H](COP(=O)(O)O[C@H]2[C@@H](O)[C@H](n3cnc4c(=O)[nH]c(N)nc43)O[C@@H]2COP(=O)(O)O[C@H]2[C@@H](O)[C@H](n3cnc4c(=O)[nH]c(N)nc43)O[C@@H]2COP(=O)(O)O[C@H]2[C@@H](O)[C@H](n3cnc4c(=O)[nH]c(N)nc43)O[C@@H]2COP(=O)(O)O[C@H]2[C@@H](O)[C@H](n3cnc4c(=O)[nH]c(N)nc43)O[C@@H]2COP(=O)(O)O[C@H]2C[C@H](n3cc(C)c(=O)[nH]c3=O)O[C@@H]2COP(=O)(O)O[C@H]2C[C@H](n3cc(C)c(=O)[nH]c3=O)O[C@@H]2COP(=O)(O)O[C@H]2[C@@H](O)[C@H](n3cnc4c(=O)[nH]c(N)nc43)O[C@@H]2COP(=O)(O)O[C@H]2[C@@H](O)[C@H](n3cnc4c(=O)[nH]c(N)nc43)O[C@@H]2COP(=O)(O)O[C@H]2[C@@H](O)[C@H](n3cnc4c(N)ncnc43)O[C@@H]2COP(=O)(O)O[C@H]2[C@@H](O)[C@H](n3ccc(N)nc3=O)O[C@@H]2COP(=O)(O)O[C@H]2[C@@H](O)[C@H](n3cnc4c(=O)[nH]c(N)nc43)O[C@@H]2COP(=O)(O)O[C@H]2[C@@H](O)[C@H](n3cnc4c(=O)[nH]c(N)nc43)O[C@@H]2COP(=O)(O)O[C@H]2[C@@H](O)[C@H](n3cnc4c(=O)[nH]c(N)nc43)O[C@@H]2COP(=O)(O)O[C@H]2[C@@H](O)[C@H](n3cnc4c(N)ncnc43)O[C@@H]2COP(=O)(O)O[C@H]2C[C@H](n3cc(C)c(=O)[nH]c3=O)O[C@@H]2COP(=O)(O)O[C@H]2[C@@H](O)[C@H](n3cnc4c(=O)[nH]c(N)nc43)O[C@@H]2COP(=O)(O)O[C@H]2[C@@H](O)[C@H](n3cnc4c(=O)[nH]c(N)nc43)O[C@@H]2COP(=O)(O)O[C@H]2C[C@H](n3cc(C)c(=O)[nH]c3=O)O[C@@H]2COP(=O)(O)O[C@H]2[C@@H](O)[C@H](n3cnc4c(=O)[nH]c(N)nc43)O[C@@H]2COP(=O)(O)O[C@H]2[C@@H](O)[C@H](n3ccc(N)nc3=O)O[C@@H]2COP(=O)(O)O[C@H]2[C@@H](O)[C@H](n3ccc(N)nc3=O)O[C@@H]2COP(=O)(O)O[C@H]2C[C@H](n3cc(C)c(=O)[nH]c3=O)O[C@@H]2COP(=O)(O)O[C@H]2[C@@H](O)[C@H](n3cnc4c(=O)[nH]c(N)nc43)O[C@@H]2COP(=O)(O)O[C@H]2[C@@H](O)[C@H](n3cnc4c(N)ncnc43)O[C@@H]2COc2ccc3c(c2)Oc2cc(O)ccc2C32OC(=O)c3ccccc32)O1` (some centres not stated) the Stability [1] was “Unstable”, the pKd (Prothrombin) was 9.60 and the remaining at 8 h [2] was 0%.

With `C=C1NC(=O)C(C)=CN1[C@H]1C[C@H](OP(=O)(O)OC[C@H]2O[C@@H](n3cnc4c(=O)[nH]c(N)nc43)[C@H](O)[C@@H]2OP(=O)(O)OC[C@H]2O[C@@H](n3cnc4c(N)ncnc43)[C@H](O)[C@@H]2OP(=O)(O)OC[C@H]2O[C@@H](n3ccc(N)nc3=O)[C@H](O)[C@@H]2OP(=O)(O)OC[C@H]2O[C@@H](n3cc(C)c(=O)[nH]c3=O)C[C@@H]2OP(=O)(O)OC[C@@]23CO[C@@H]([C@H](n4cc(C)c(=O)[nH]c4=O)O2)[C@@H]3O)[C@@H](COP(=O)(O)O[C@H]2[C@@H](O)[C@H](n3cnc4c(=O)[nH]c(N)nc43)O[C@@H]2COP(=O)(O)O[C@H]2[C@@H](O)[C@H](n3cnc4c(=O)[nH]c(N)nc43)O[C@@H]2COP(=O)(O)O[C@H]2[C@@H](O)[C@H](n3cnc4c(=O)[nH]c(N)nc43)O[C@@H]2COP(=O)(O)O[C@H]2[C@@H](O)[C@H](n3cnc4c(=O)[nH]c(N)nc43)O[C@@H]2COP(=O)(O)O[C@H]2C[C@H](n3cc(C)c(=O)[nH]c3=O)O[C@@H]2COP(=O)(O)O[C@H]2C[C@H](n3cc(C)c(=O)[nH]c3=O)O[C@@H]2COP(=O)(O)O[C@H]2[C@@H](O)[C@H](n3cnc4c(=O)[nH]c(N)nc43)O[C@@H]2COP(=O)(O)O[C@H]2[C@@H](O)[C@H](n3cnc4c(=O)[nH]c(N)nc43)O[C@@H]2COP(=O)(O)O[C@H]2[C@@H](O)[C@H](n3cnc4c(N)ncnc43)O[C@@H]2COP(=O)(O)O[C@H]2[C@@H](O)[C@H](n3ccc(N)nc3=O)O[C@@H]2COP(=O)(O)O[C@H]2[C@@H](O)[C@H](n3cnc4c(=O)[nH]c(N)nc43)O[C@@H]2COP(=O)(O)O[C@H]2[C@@H](O)[C@H](n3cnc4c(=O)[nH]c(N)nc43)O[C@@H]2COP(=O)(O)O[C@H]2[C@@H](O)[C@H](n3cnc4c(=O)[nH]c(N)nc43)O[C@@H]2COP(=O)(O)O[C@H]2[C@@H](O)[C@H](n3cnc4c(N)ncnc43)O[C@@H]2COP(=O)(O)O[C@H]2C[C@H](n3cc(C)c(=O)[nH]c3=O)O[C@@H]2COP(=O)(O)O[C@H]2[C@@H](O)[C@H](n3cnc4c(=O)[nH]c(N)nc43)O[C@@H]2COP(=O)(O)O[C@H]2[C@@H](O)[C@H](n3cnc4c(=O)[nH]c(N)nc43)O[C@@H]2COP(=O)(O)O[C@H]2C[C@H](n3cc(C)c(=O)[nH]c3=O)O[C@@H]2COP(=O)(O)O[C@H]2[C@@H](O)[C@H](n3cnc4c(=O)[nH]c(N)nc43)O[C@@H]2COP(=O)(O)O[C@H]2[C@@H](O)[C@H](n3ccc(N)nc3=O)O[C@@H]2COP(=O)(O)O[C@H]2[C@@H](O)[C@H](n3ccc(N)nc3=O)O[C@@H]2COP(=O)(O)O[C@H]2C[C@H](n3cc(C)c(=O)[nH]c3=O)O[C@@H]2COP(=O)(O)O[C@H]2[C@@H](O)[C@H](n3cnc4c(=O)[nH]c(N)nc43)O[C@@H]2COP(=O)(O)O[C@H]2[C@@H](O)[C@H](n3cnc4c(N)ncnc43)O[C@@H]2COc2ccc3c(c2)Oc2cc(O)ccc2C32OC(=O)c3ccccc32)O1` (some centres not stated) the Stability [1] was “Stable” and the pKd (Prothrombin) was 9.74.

In the case of `C=C1NC(=O)C(C)=CN1[C@H]1C[C@H](OP(=O)(O)OC[C@H]2O[C@@H](n3cnc4c(=O)[nH]c(N)nc43)[C@H](O)[C@@H]2OP(=O)(O)OC[C@H]2O[C@@H](n3cnc4c(N)ncnc43)[C@H](O)[C@@H]2OP(=O)(O)OC[C@H]2O[C@@H](n3ccc(N)nc3=O)[C@H](O)[C@@H]2OP(=O)(O)OC[C@H]2O[C@@H](n3cc(C)c(=O)[nH]c3=O)C[C@@H]2OP(=O)(O)OC[C@@]23COCO[C@@H]([C@H](n4cc(C)c(=O)[nH]c4=O)O2)[C@@H]3O)[C@@H](COP(=O)(O)O[C@H]2[C@@H](O)[C@H](n3cnc4c(=O)[nH]c(N)nc43)O[C@@H]2COP(=O)(O)O[C@H]2[C@@H](O)[C@H](n3cnc4c(=O)[nH]c(N)nc43)O[C@@H]2COP(=O)(O)O[C@H]2[C@@H](O)[C@H](n3cnc4c(=O)[nH]c(N)nc43)O[C@@H]2COP(=O)(O)O[C@H]2[C@@H](O)[C@H](n3cnc4c(=O)[nH]c(N)nc43)O[C@@H]2COP(=O)(O)O[C@H]2C[C@H](n3cc(C)c(=O)[nH]c3=O)O[C@@H]2COP(=O)(O)O[C@H]2C[C@H](n3cc(C)c(=O)[nH]c3=O)O[C@@H]2COP(=O)(O)O[C@H]2[C@@H](O)[C@H](n3cnc4c(=O)[nH]c(N)nc43)O[C@@H]2COP(=O)(O)O[C@H]2[C@@H](O)[C@H](n3cnc4c(=O)[nH]c(N)nc43)O[C@@H]2COP(=O)(O)O[C@H]2[C@@H](O)[C@H](n3cnc4c(N)ncnc43)O[C@@H]2COP(=O)(O)O[C@H]2[C@@H](O)[C@H](n3ccc(N)nc3=O)O[C@@H]2COP(=O)(O)O[C@H]2[C@@H](O)[C@H](n3cnc4c(=O)[nH]c(N)nc43)O[C@@H]2COP(=O)(O)O[C@H]2[C@@H](O)[C@H](n3cnc4c(=O)[nH]c(N)nc43)O[C@@H]2COP(=O)(O)O[C@H]2[C@@H](O)[C@H](n3cnc4c(=O)[nH]c(N)nc43)O[C@@H]2COP(=O)(O)O[C@H]2[C@@H](O)[C@H](n3cnc4c(N)ncnc43)O[C@@H]2COP(=O)(O)O[C@H]2C[C@H](n3cc(C)c(=O)[nH]c3=O)O[C@@H]2COP(=O)(O)O[C@H]2[C@@H](O)[C@H](n3cnc4c(=O)[nH]c(N)nc43)O[C@@H]2COP(=O)(O)O[C@H]2[C@@H](O)[C@H](n3cnc4c(=O)[nH]c(N)nc43)O[C@@H]2COP(=O)(O)O[C@H]2C[C@H](n3cc(C)c(=O)[nH]c3=O)O[C@@H]2COP(=O)(O)O[C@H]2[C@@H](O)[C@H](n3cnc4c(=O)[nH]c(N)nc43)O[C@@H]2COP(=O)(O)O[C@H]2[C@@H](O)[C@H](n3ccc(N)nc3=O)O[C@@H]2COP(=O)(O)O[C@H]2[C@@H](O)[C@H](n3ccc(N)nc3=O)O[C@@H]2COP(=O)(O)O[C@H]2C[C@H](n3cc(C)c(=O)[nH]c3=O)O[C@@H]2COP(=O)(O)O[C@H]2[C@@H](O)[C@H](n3cnc4c(=O)[nH]c(N)nc43)O[C@@H]2COP(=O)(O)O[C@H]2[C@@H](O)[C@H](n3cnc4c(N)ncnc43)O[C@@H]2COc2ccc3c(c2)Oc2cc(O)ccc2C32OC(=O)c3ccccc32)O1` (some centres not stated), the Stability [1] was “Stable” and the pKd (Prothrombin) was 9.57.
